Results reported in ChEMBL document CHEMBL4138044, “Withaferin A induces cell death and differentiation in multiple myeloma cancer stem cells” (Medchemcomm, 2017).

Legend:
[1] = tested on: Multiple myeloma cancer stem cell; assay: Antiproliferative activity against human multiple myeloma cancer stem cells after 72 hrs by MTT assay; format: functional, cell-based
In short: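 MM-CSCs plated at 5000 cells/well and allowed to adhere 24 h, then exposed to 0–10 μM WFA for 72 h. MTT added for 2 h. Growth taken as absorbance relative to vehicle-control wells ×100. IC50 fitted from at least five concentrations; mean of three independent experiments ± SEM.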

[2] = Antiproliferative activity against human […] cells after 72 hrs by XTT assay; format: functional, cell-based
In short: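 RPMI 8226 cells in RPMI 1640 with 10% FBS, plated at 15 000 cells/well and treated immediately with 0–10 μM WFA for 72 h. XTT added for 4 h. Growth as absorbance relative to vehicle control ×100. IC50 fitted from at least five concentrations; mean of three independent experiments ± SEM.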

With `C[C@@H]1C[C@H]2[C@@H]3CCC4=CC(=O)C=C[C@]4(C)[C@@]3(F)[C@@H](O)C[C@]2(C)[C@@]1(O)C(=O)CO` [DEXAMETHASONE] as the molecule, how does the IC50 [1] read?
Its IC50 is greater than 100000 nM.

And the IC50 [2]?
Its IC50 is 7.8 nM.
